Laboratory results reported in ChEMBL document CHEMBL3232989, “First identification of boronic species as novel potential inhibitors of the Staphylococcus aureus NorA efflux pump” (J Med Chem, 2014).

What was measured:
Staphylococcus aureus [1] = assay: Toxicity in Staphylococcus aureus ATCC 25923 after 24 hrs by microdilution method; format: organism-based
Outline: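 Mueller–Hinton broth microdilution; inoculum from frozen culture grown 18 h at 37 °C, 10^6 CFU/mL per well. Compounds (10 mg/mL DMSO stock) in 2-fold serial dilutions, highest 128 mg/L, first screened at 100 μg/mL. MIC = complete growth inhibition after 24 h at 37 °C, read at 620 nm and visually; duplicate; ampicillin control.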

Staphylococcus aureus [2] = assay: Toxicity in Staphylococcus aureus ATCC 25923 at 100 ug/ml after 24 hrs by microdilution method; format: organism-based
Outline: (§1)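 Single-point screen at 100 μg/mL of compound alone in MH broth microdilution, 10^6 CFU/mL, 24 h at 37 °C. Growth is read at 620 nm and visually, giving percent growth inhibition. Compounds inhibiting more than 90% then go to MIC determination. Duplicates.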

Staphylococcus aureus [3] = assay: Toxicity in fluoroquinolone-resistant Staphylococcus aureus 1199B expressing NorA at 100 ug/ml after 24 hrs by microdilution method; format: organism-based; outline: as §1
[4] = molecular target: T1, Quinolone resistance protein NorA (Staphylococcus aureus) (UniProt P0A0J7); assay: Inhibition of NorA in fluoroquinolone-resistant Staphylococcus aureus 1199B assessed as potentiation of 4 ug/ml of ciprofloxacin MIC at 100 ug/ml after 24 hrs by microdilution method
T1 sequence (whole entry): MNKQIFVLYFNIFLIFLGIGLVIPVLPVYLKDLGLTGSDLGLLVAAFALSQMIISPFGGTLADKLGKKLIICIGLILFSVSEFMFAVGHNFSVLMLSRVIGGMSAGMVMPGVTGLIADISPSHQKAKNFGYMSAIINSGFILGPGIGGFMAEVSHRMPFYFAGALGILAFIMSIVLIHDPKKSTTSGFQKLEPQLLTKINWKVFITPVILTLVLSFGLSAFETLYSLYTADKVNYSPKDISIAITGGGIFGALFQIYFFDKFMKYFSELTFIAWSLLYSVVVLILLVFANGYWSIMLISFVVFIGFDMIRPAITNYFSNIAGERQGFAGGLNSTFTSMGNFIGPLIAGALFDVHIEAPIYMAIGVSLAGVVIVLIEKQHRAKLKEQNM
Outline: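 Combination with ciprofloxacin 4 μg/mL (MIC/4) against SA-1199B in MH broth microdilution, 10^6 CFU/mL, 24 h at 37 °C, read at 620 nm and visually. Compounds are first screened at 100 μg/mL; actives are 2-fold serially diluted. MMC4 is the lowest inhibitor concentration giving antibacterial activity with subinhibitory ciprofloxacin. Duplicates.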

SMILES	MIC (Staphylococcus aureus [1])	growth inhibition (GI) (Staphylococcus aureus [2]) [%]	growth inhibition (GI) (Staphylococcus aureus [3]) [%]	Activity [4] [µg/mL]
CC(C)(O)C(C)(C)OB(OC(C)(C)C(C)(C)O)c1ccc(OCc2ccccc2)nc1	>= 64 ug ml-1	< 90	< 90	64
Cn1c(B2OC(C)(C)C(C)(C)O2)cnc1Cl	>= 64 ug ml-1	< 90	< 90	128
CCc1ccc(B(OC(C)(C)C(C)(C)O)OC(C)(C)C(C)(C)O)cc1	>= 64 ug ml-1	< 90	< 90	32
CC(C)(O)C(C)(C)OB(OC(C)(C)C(C)(C)O)c1ccncc1Br	>= 64 ug ml-1	< 90	< 90	> 128
OB(O)c1ccnc(F)c1Cl	>= 64 ug ml-1	< 90	< 90	16
COc1nccc(B(OC(C)(C)C(C)(C)O)OC(C)(C)C(C)(C)O)c1Cl	>= 64 ug ml-1	< 90	< 90	32
CC(C)(O)C(C)(C)OB(OC(C)(C)C(C)(C)O)c1ccncc1	>= 64 ug ml-1	< 90	< 90	> 128
CC1(C)OB(c2ccc3c(cnn3COCC[Si](C)(C)C)c2)OC1(C)C	>= 64 ug ml-1	< 90	< 90	16
CC(C)(O)C(C)(C)OB(OC(C)(C)C(C)(C)O)c1cccnc1F	>= 64 ug ml-1	< 90	< 90	> 128
CSc1ncccc1B(O)O	>= 64 ug ml-1	< 90	< 90	> 128
CC(C)(C)OC(=O)n1ncc2cc(B3OC(C)(C)C(C)(C)O3)ccc21	>= 64 ug ml-1	< 90	< 90	> 128
OB(O)c1ccc(Oc2cccnc2)nc1	>= 64 ug ml-1	< 90	< 90	> 128
OB(O)c1ccccc1-c1ccccc1	>= 64 ug ml-1	< 90	< 90	> 128
OB(O)c1ccccc1 [PHENYLBORONIC ACID]	>= 64 ug ml-1	< 90	< 90	32
OB(O)c1cccnc1	>= 64 ug ml-1	< 90	< 90	32
Cc1cc(B(OC(C)(C)C(C)(C)O)OC(C)(C)C(C)(C)O)cnc1N1CCOCC1	>= 64 ug ml-1	< 90	< 90	32
CC(C)[Si](Oc1ncc(B2OC(C)(C)C(C)(C)O2)o1)(C(C)C)C(C)C	>= 64 ug ml-1	< 90	< 90	> 128
CC(C)(O)C(C)(C)OB(OC(C)(C)C(C)(C)O)c1ccnc(Cl)c1C#N	>= 64 ug ml-1	< 90	< 90	> 128

SMILES	MIC (Staphylococcus aureus [1])	growth inhibition (GI) (Staphylococcus aureus [2]) [%]	growth inhibition (GI) (Staphylococcus aureus [3]) [%]	Activity [4] [µg/mL]
OB(O)c1ccc(F)nc1	>= 64 ug ml-1	< 90	< 90	32
N#Cc1c(B(O)O)ccnc1Cl	>= 64 ug ml-1	< 90	< 90	> 128
O[B-](O)(O)c1cccnc1.[Na+]	>= 64 ug ml-1	< 90	< 90	128
CC1(C)OB(c2cnc(-c3ccccc3)n2C(=O)c2ccccc2)OC1(C)C	>= 64 ug ml-1	< 90	< 90	32
CC(C)(O)C(C)(C)OB(OC(C)(C)C(C)(C)O)c1ccc(F)nc1	>= 64 ug ml-1	< 90	< 90	128
COc1nccc(B(O)O)c1Cl	>= 64 ug ml-1	< 90	< 90	32
CCOc1ccc(B(OC(C)(C)C(C)(C)O)OC(C)(C)C(C)(C)O)cn1	>= 64 ug ml-1	< 90	< 90	128
OB(O)c1ccnc(Cl)c1Cl	>= 64 ug ml-1	< 90	< 90	32
CCOC(=O)Nc1ncc(B2OC(C)(C)C(C)(C)O2)s1	>= 64 ug ml-1	< 90	< 90	> 128
CC(C)(O)C(C)(C)OB(OC(C)(C)C(C)(C)O)c1cc(Cl)ncc1Cl	>= 64 ug ml-1	< 90	< 90	32
OB(O)c1cc(Cl)ncc1Cl	>= 64 ug ml-1	< 90	< 90	64
CC(C)(C)OC(=O)n1cccc1B(O)O	>= 64 ug ml-1	< 90	< 90	> 128
OB(O)c1ccccc1F	>= 64 ug ml-1	< 90	< 90	16
CC(C)(O)C(C)(C)OB(OC(C)(C)C(C)(C)O)c1ccc(Cl)nc1	>= 64 ug ml-1	< 90	< 90	128
CCOC(=O)c1ccccc1B(O)O	>= 64 ug ml-1	< 90	< 90	> 128
OB(O)c1cncc(Oc2cncc(Cl)c2)c1	>= 64 ug ml-1	< 90	< 90	16
CC1(C)OB(c2cnn(C(=O)c3ccccc3)c2)OC1(C)C	>= 64 ug ml-1	< 90	< 90	128
CC(=O)n1nc(C)c2cc(B3OC(C)(C)C(C)(C)O3)ccc21	>= 64 ug ml-1	< 90	< 90	128
